# Source: ChEMBL document CHEMBL1121508, “Synthesis of alpha-methylene-gamma-butyrolactones: a structure-activity relationship study of their allergenic power” (1980)
# Assays:
# Assay type in all cases: functional
# Cavia porcellus [1] = species on record: Cavia porcellus; experiment: Average skin reaction in guinea pig sensitized to the sesquiterpene alantolactone
# Method in brief: (§1)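 Female guinea pigs (albino Hartley and Himalayan spotted Füllingsdorf), 300–500 g, sensitized by Klečak's method. The hapten was emulsified in Freund's complete adjuvant and injected intradermally into the shaved nuchal region on alternate days, five injections in all. Skin reactions at elicitation were scored up to 3 (erythema plus swelling well beyond the test area) and 4 (necrosis or ulceration). Irritation thresholds were first set on untreated animals by the same elicitation procedure.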
# Cavia porcellus [2] = species on record: Cavia porcellus; experiment: Average skin reaction in guinea pig sensitized to alpha-methylene-gamma-butyrolactone; method in brief: as §1
# Cavia porcellus [3] = species on record: Cavia porcellus; experiment: Average skin reaction in guinea pig sensitized to the sesquiterpene isoalantolactone; method in brief: as §1
# Cavia porcellus [4] = species on record: Cavia porcellus; experiment: Number guinea pigs sensitized to the sesquiterpene alantolactone (out of 7 guinea pigs); method in brief: as §1; further: test concentration or dose not given here
# Cavia porcellus [5] = species on record: Cavia porcellus; experiment: Number of guinea pigs sensitized to the sesquiterpene isoalantolactone (out of 8 guinea pigs); method in brief: as §1; further: test concentration or dose not given here
# Cavia porcellus [6] = species on record: Cavia porcellus; experiment: Number of guinea pigs sensitized to alpha-methylene-gamma-butyrolactone (out of 10 guinea pigs); method in brief: as §1; further: test concentration or dose not given here
# Cavia porcellus [7] = species on record: Cavia porcellus; experiment: Average skin reaction in guinea pig sensitized to the sesquiterpene isoalantolactone (toxic); method in brief: as §1
# Cavia porcellus [8] = species on record: Cavia porcellus; experiment: Average skin reaction in guinea pig sensitized to the sesquiterpene alantolactone (toxic); method in brief: as §1
# Cavia porcellus [9] = species on record: Cavia porcellus; experiment: Average skin reaction in guinea pig sensitized to alpha-methylene-gamma-butyrolactone (toxic); method in brief: as §1
# Cavia porcellus [10] = species on record: Cavia porcellus; experiment: Average skin reaction in guinea pig sensitized to the sesquiterpene alantolactone*-toxic; method in brief: as §1
# Cavia porcellus [11] = species on record: Cavia porcellus; experiment: Open Epicutaneous tests were performed on guinea pigs sensitized to alpha-methylene-gamma-butyrolactone; method in brief: as §1; further: test concentration or dose not given here
Compound,Average skin reaction (Cavia porcellus [1]),Average skin reaction (Cavia porcellus [2]),Average skin reaction (Cavia porcellus [3]),No. of sensitive (Cavia porcellus [4]),No. of sensitive (Cavia porcellus [5]),No. of sensitive (Cavia porcellus [6]),Average skin reaction (Cavia porcellus [7]),Average skin reaction (Cavia porcellus [8]),Average skin reaction (Cavia porcellus [9]),Average skin reaction (Cavia porcellus [10]),Average skin reaction (Cavia porcellus [11])
C=C1CC(C)(CC(C)(C)C)OC1=O (centres undefined),0.6,0.1,0.8,6,7,2,,,,,
C=C1CC(CC)OC1=O (centres undefined),,0,,,,0,,,,,
C=C1CC2(CCCc3ccccc32)OC1=O (centres undefined),,0.9,,7,8,10,2,1.7,,,
C=C1C(=O)OC2CCCCC12 (centres undefined),0.1,0.1,0.1,1,1,3,,,,,
C=C1CC2(OC1=O)C(C)CCCC2C (centres undefined),1,0,1.7,7,8,0,,,,,
C=C1C(=O)OC2C3CCC(C3)C12 (centres undefined),0.9,0.1,1,7,8,2,,,,,
C=C1CC2(CCCCCCCCC2)OC1=O,1.1,0,0.9,7,7,0,,,,,
C=C1CC2(OC1=O)C1CC3CC(C1)CC2C3 (centres undefined),0.8,0.1,0.8,6,8,2,,,,,
C=C1CC2(CC3CCC2C3)OC1=O (centres undefined),0.3,0,0.2,4,4,0,,,,,
C=C1CC(C)OC1=O (centres undefined),0,0.6,0,0,0,7,,,,,
C=C1CC2(CCC(C(C)(C)C)CC2)OC1=O (centres undefined),0.8,0,1.1,6,8,1,,,,,
C=C1CCOC1=O [TULIPALINE A],0.1,1.9,,1,,10,,,,,
C=C1CC(c2ccccc2)OC1=O (centres undefined),,,,7,8,10,1.5,1.1,1.4,,
C=C1CC(CC)(CC)OC1=O,0.4,0,0.7,5,8,0,,,,,
C=C1CC2(CC[C@@]3(C)C(CC[C@H]4[C@@H]5CC[C@H](C(C)CCCC(C)C)[C@@]5(C)CC[C@@H]43)C2)OC1=O (some centres undefined),0.1,0,0,1,0,0,,,,,
C=C1CC(C(C)C)(C(C)C)OC1=O,,0,0.5,6,6,0,,,,0.6,
C=C1CC2(CCCCC2)OC1=O,0.5,0.1,0.8,5,8,2,,,,,

Compound,Average skin reaction (Cavia porcellus [1]),Average skin reaction (Cavia porcellus [2]),Average skin reaction (Cavia porcellus [3]),No. of sensitive (Cavia porcellus [4]),No. of sensitive (Cavia porcellus [5]),No. of sensitive (Cavia porcellus [6]),Average skin reaction (Cavia porcellus [7]),Average skin reaction (Cavia porcellus [8]),Average skin reaction (Cavia porcellus [9]),Average skin reaction (Cavia porcellus [10]),Average skin reaction (Cavia porcellus [11])
C=C1CC2(CC3CC4(CC(=C)C(=O)O4)CC3C2)OC1=O (centres undefined),0.2,0,0.2,2,3,1,,,,,
C=C1CC(C)(C)OC1=O,0,0.5,0,0,0,6,,,,,
C=C1C(=O)OC2CC3(C)CCCC(C)C3=CC12 (centres undefined),3,0,2.1,7,8,0,,,,,
C=C1CC2(CCCC2)OC1=O,0.2,0,0.1,2,1,0,,,,,
C=C1CC(C(C)(C)C)OC1=O (centres undefined),0.3,0.1,0.5,3,5,1,,,,,
C=C1CC2(CCCCCC2)OC1=O,1.1,0.1,1.2,7,8,2,,,,,
C=C1CC(c2ccccc2)(c2ccccc2)OC1=O,0.9,,0.4,7,5,0,,,,,0
C=C1CC(CCCCCCCCCCC)OC1=O (centres undefined),,,,7,8,10,1.2,0.9,1,,
C=C1CC(C)(c2ccccc2)OC1=O (centres undefined),,,,7,8,5,1.3,1.1,0.4,,
C=C1CC2(CCCC3CCCCC32)OC1=O (centres undefined),1.4,0,1.4,7,8,0,,,,,
C=C1CC(C)(CC)OC1=O (centres undefined),0.4,0,0.4,5,6,0,,,,,
C=C1C(=O)OC2CC3(C)CCCC(=O)C3CC12 (centres undefined),0.9,,0.9,7,8,,,,,,
C=C1C(=O)OC2CC3(C)CCCC4(CO4)C3CC12 (centres undefined),0.7,,1,7,8,,,,,,
C=C1CC2(OC1=O)C1CCC(C1)C2(C)C (centres undefined),0.7,0,1.1,7,8,0,,,,,
C=C1C(=O)OC(c2ccccc2)(c2ccccc2)C1C(=O)OCC (centres undefined),0.1,0,0,1,0,0,,,,,
C=C1C(=O)O[C@@H]2C[C@@]3(C)CCCC(=C)[C@@H]3C[C@H]12 [ISOALANTOLACTONE],1.4,0,1.4,7,8,0,,,,,
C=C1CC2(CCC3(CC2)CC(=C)C(=O)O3)OC1=O (centres undefined),0,0,0.1,0,1,0,,,,,
